From paper PMC4138072 (Biochemistry, 2014)
Entries after “also recorded” stand apart in the source; their conditions may differ.

Key:
S. mansoni schistosomula = assay: Helminth fluorescence bioassay; format: cell-based, Schistosoma mansoni; details: 100 μM, in vitro cocultivation
Summary of the method: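 S. mansoni schistosomula were mechanically transformed and exposed to test compound at 100 μM final. Incubation was 24 h (also 72 h) at 37 °C in humidified 5% CO2. Viability was then scored by the helminth fluorescence bioassay, in duplicate.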

human arginase I [1] = details: cited from earlier work
human arginase I [2] = assay: Isothermal titration calorimetry, human arginase I; format: binding; details: ITC Kd, human arginase I versus SmARG
[3] = biological target: T1, SmARG (S. mansoni arginase) (Schistosoma mansoni, UniProt Q6WVP6); assay: Colorimetric arginase activity assay; format: biochemical; details: Figure S2b
T1 sequence (Q6WVP6 1-364): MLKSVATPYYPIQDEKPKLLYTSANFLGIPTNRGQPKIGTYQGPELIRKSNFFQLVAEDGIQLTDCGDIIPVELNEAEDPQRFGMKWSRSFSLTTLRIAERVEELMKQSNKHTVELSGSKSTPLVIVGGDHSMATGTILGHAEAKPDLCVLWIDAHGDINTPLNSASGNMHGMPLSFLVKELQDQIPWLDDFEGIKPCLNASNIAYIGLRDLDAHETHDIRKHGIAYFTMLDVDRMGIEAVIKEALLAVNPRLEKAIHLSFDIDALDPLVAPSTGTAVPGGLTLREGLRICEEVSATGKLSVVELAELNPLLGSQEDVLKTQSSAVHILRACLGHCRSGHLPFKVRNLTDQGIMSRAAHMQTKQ
Summary of the method: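 Recombinant SmARG was expressed in E. coli BL21(DE3) and purified by Talon affinity then size exclusion into bicine pH 8.5 with 100 μM MnCl2. Reactions used 0.5–50 mM L-arginine in 50 mM EPPS pH 8.5 with 100 μM MnCl2, started with 1 μM enzyme at 21 °C and stopped after 1 min with acid/α-isonitrosopropiophenone. Samples were heated 1 h at 90 °C and urea read at A550. Ki came from a competitive-inhibition Michaelis–Menten fit, in triplicate.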

[4] = biological target: T1, SmARG (S. mansoni arginase); assay: Isothermal titration calorimetry of SmARG–inhibitor complexes; format: binding; details: ITC Kd

enhancement of affinity compared with the parent SmARG–ABH complex [4]	SMILES	schistosomula viability or morphology (S. mansoni schistosomula; 24 h, 37 °C, absence of host)	schistosomula viability or morphology (S. mansoni schistosomula; 72 h (data not shown))	also measured
–	N[C@@H](CCCCB(O)O)C(=O)O [ABH, 2(S)-amino-6-boronohexanoic acid]	no significant difference; also recorded: do not affect parasite viability	no significant difference	preferential inhibition of human arginase I compared with nor-NOHA (human arginase I [1]): at least 10 fold; tighter binding to human arginase I than to SmARG (human arginase I [2]): 260 fold
–	Cl.O=C(O)CCP(CCC(=O)O)CCC(=O)O [TCEP, Tris(2-carboxyethyl)phosphine hydrochloride]	–	–	SmARG activity in the presence of reducing reagents [3]: severely attenuated
2 fold	N[C@](CCCCB(O)O)(CCN1CCCCC1)C(=O)O [ABHPE, (R)-2-amino-6-borono-2-[2-(piperidin-1-yl)ethyl]hexanoic acid]	–	–	–
–	N=C(NO)NCC[C@H](N)C(=O)O [nor-NOHA, nor-N-hydroxy-L-arginine]	no significant difference; also recorded: do not affect parasite viability	no significant difference	more effective than ABH in binding to SmARG ([4]; N-hydroxyguanidinium moiety versus tetrahedral boronate anion of ABH): ~4 fold
5 fold	N[C@@](CCCCB(O)O)(C(=O)O)C1CCN(Cc2ccc(Cl)c(Cl)c2)CC1 (racemic) [ABHDP, (R)-2-amino-6-borono-2-[1-(3,4-dichlorobenzyl)piperidin-4-yl]hexanoic acid]	–	–	–
